assay: Toxicity liver stage against HepG2, at 10uM; format: cell-based; parameters: test concentration 10 uM, cell line HepG2-A16-CD81EGFP; conditions: human, HepG2-A16-CD81EGFP cells; read-out: INHIBITION
Method in brief: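 Uninfected HepG2-A16-CD81EGFP cells, 3 × 10^3 per well, 1536-well, plated on prespotted compound at 10 μM final, parasite-free screening media added to match infected plates; puromycin 10 μM positive, DMSO 0.5% negative; run in parallel with 48 h PbLuc assay at 37 °C, 5% CO2; viability by CellTiter-Glo luminescence, normalized to controls.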

Row | SMILES | cytotoxicity at 10 µM [%]
1 | Cc1cccc(-c2noc([C@@H]3Cc4nc[nH]c4CN3)n2)c1 | 0.442
2 | c1cncc(O[C@H]2COCCN(C3CCC3)C2)c1 | 0.514
3 | CC(C)C[C@@H]1N[C@H](C(=O)NCC2CC2)Cc2c[nH]c3cccc1c23 | 12.4
4 | CCCNC(=O)COc1cc(C)c2c(C)nn(-c3ccccc3)c2n1 | -0.295
5 | O=C(CN1C(=O)CC2(CCCC2)C1=O)NCCc1nccs1 | 0.566
6 | Cc1nc(C)c(CC(=O)NCc2ccccc2F)s1 | 6.23
7 | CS(=O)(=O)N1CCc2ccc(=O)n(CC3CC3)c2CC1 | 7.25
8 | O=C(c1ccc2[nH]ccc2c1)N1Cc2nc(CN3CCCC3)oc2C1 | 6.98
9 | CCOCCCNC(=O)c1cc(C(C)C)nc(N2CCCCCC2)n1 | 8.53
10 | Nc1ncc(-c2ccc(Cl)cc2)c(C2CCCNC2)n1 (stereo not drawn) | -7.64
11 | O=C(CC1CCN(c2cccnn2)CC1)Nc1nncs1 | 1.01
12 | NC(=O)c1cnc(NC2CC2)nc1CCNC(=O)CC1CCCC1 | 3.29
13 | O=C(N[C@@H]1CCC[C@@H](N2CCCC2)[C@@H]1O)c1cnn2cccnc12 | 10.6
14 | Cc1cnc(C(=O)N2Cc3cc(Cl)ccc3OC3(CCOCC3)C2)cn1 | -37.9
15 | CN(C)c1cncc(C2CCN(CC(N)=O)CC2)n1 | 3.07
16 | Cc1ncc(CN2CCc3c(nc(-c4ccccn4)[nH]c3=O)C2)n1C | -30.1
17 | CC(C)S(=O)(=O)NC(=O)CC(c1ccccc1)C(F)(F)F (stereo not drawn) | -43.9
18 | NC(=O)CN1CCC(NC(=O)COCCOc2ccccc2)CC1 | -9.46
19 | COc1ccc(C2CCCN2c2cnccn2)c(OC)c1 (stereo not drawn) | 3.72
20 | CCc1ccc(C(=O)NCC2CCCN2CC)o1 (stereo not drawn) | 0.632
21 | CNC(=O)c1cccc(NC(=O)NC(C)CCc2cccn2C)c1C (stereo not drawn) | -1.39
22 | Cc1cc(C)n(C2CN(Cc3ccc(C(=O)N4CCCC4)cc3)C2)n1 | 1.89
23 | Cn1cc(CNC2CCc3ncnn3C2)c(-c2cccnc2)n1 (stereo not drawn) | -5.92

Row | SMILES | cytotoxicity at 10 µM [%]
24 | CC1CCc2nc(NC(=O)CN(C)C(=O)c3ccco3)sc2C1 (stereo not drawn) | -11.4
25 | COCc1ccc(C(=O)N2CCCN(C(=O)OCC(C)C)CC2)cc1 | 13.4
26 | CCc1ncc2c(n1)CN(Cc1cn3ccsc3n1)CC2 | -8.26
27 | CC(=O)NCC1CCN(C(=O)NCCc2ccc3c(c2)OCO3)CC1 | -5.22
28 | N#Cc1ccc(CN2CCN(C(=O)CCn3cncn3)CC2)cc1 | -7.06
29 | CCOc1cccc(CNc2cncc(-n3cccn3)n2)c1 | -0.363
30 | CCCC(NC(=O)c1occc1C)c1nnn[nH]1 (stereo not drawn) | -9.36
31 | Cc1cc2n(n1)CC(CNC1CCN(c3ccccn3)CC1)CN2 (stereo not drawn) | 6.09
32 | C=C(C)CNC1CCCN(Cc2noc(C3CC3)n2)C1 (stereo not drawn) | -4.56
33 | OCCN1CCN(Cc2cc3c(cc2Br)OCCO3)CC1 | 7.59
34 | CC(=O)N1CCN(CCNS(=O)(=O)c2c(F)cccc2F)CC1 | -1.14
35 | Cc1occc1C(=O)N1CCCN(Cc2cnn(C(C)C)c2)CC1 | -5.62
36 | CCc1nc(CNC2CCCc3c2cnn3CC)cs1 (stereo not drawn) | 5.12
37 | O=C(CCS(=O)(=O)C1CCCC1)NCCc1cccc(O)c1 | -3.09
38 | Cc1nc(CN(C)C(=O)NC(C)c2ccc3c(c2)OCCO3)cs1 (stereo not drawn) | -4.45
39 | Cc1ccc2c(c1)OC1(NC2=O)C(=O)N(C)c2ccccc21 (stereo not drawn) | -23.8
40 | Cn1ccc(C(=O)NCc2cccc(Cn3ccnc3)c2)cc1=O | 8.42
41 | Cn1c(CC2CCS(=O)(=O)C2)nnc1SCCOc1cccc(Cl)c1 (stereo not drawn) | 14.4
42 | Cc1nn(CCO)c(C)c1CNC1CCc2c(Cl)cccc21 (stereo not drawn) | -6.34
43 | Cc1cnn(CC2CCCN2CC(=O)N(C)CCC#N)c1 (stereo not drawn) | 7
44 | COCCNC(=O)[C@]12COC[C@H]1CN(C1CCOCC1)C2 | -109
45 | Cc1csc(CN2C[C@@H]3COC[C@]3(C(=O)NCc3ccco3)C2)n1 | -105
46 | CCOCC1CN(C(=O)Cc2ccccn2)Cc2cn(CC)nc21 (stereo not drawn) | 5.06

Row | SMILES | cytotoxicity at 10 µM [%]
47 | CS(=O)(=O)NC1CCc2c(ccc(=O)n2CC2CC2)C1 (stereo not drawn) | 4.84
48 | CCN(Cc1nc(COC)no1)Cc1cccnc1NC | -43.7
49 | Cc1nsc(NC(=O)NC2CCOCC2)n1 | -10.1
50 | Cc1nc(N2CC[C@@H](c3ccc4ccccc4c3)[C@H](O)C2)no1 | -3.65
51 | CC(Cn1ccnc1)NCc1csc2c1CCCC2 (stereo not drawn) | -3.37
52 | CN(C)c1ncnc2c1CCN(S(=O)(=O)c1cccc3nsnc13)C2 | 4.01
53 | COc1cccc(OCCn2c(C)c(C)oc2=O)c1 | -7.12
54 | OCCOCCNCC1(c2ccc(F)cc2)CCOC1 (stereo not drawn) | -147
55 | OC1CCN(CCCNc2nccc(C3CCCC3)n2)CC1 | -1.81
56 | CN(C)c1cnn(CC(=O)N2Cc3ccccc3C2)c(=O)c1 | 4.52
57 | c1csc(CCNc2nc(-c3ccncc3)nc3c2CCNCC3)c1 | -165
58 | CCC(C)N(Cc1ccncc1)Cc1cccc(Cn2cccn2)c1 (stereo not drawn) | -45.1
59 | CN(C)Cc1cc(-c2nccn2CCc2cccnc2)ccc1O | -42.9
60 | Cc1cc(N2CCCN(CCc3ccccc3)CC2)ccn1 | -3.67
61 | O=C1CCCN1C1CCCN(CCOc2ccc(F)cc2)C1 (stereo not drawn) | 7.62
62 | O=C1CCC2(CCCN(CCn3cc(Cl)cn3)C2)CN1C1CCCC1 (stereo not drawn) | 4.71
63 | O=C(c1cncc(F)c1)N1CCC(c2ncc[nH]2)CC1 | -1.39
64 | CN(C(=O)CCc1cccs1)C1CCCN(C2Cc3ccccc3C2)C1 (stereo not drawn) | -4.49
65 | CC(=O)N(C/C=C/c1ccccc1)CCO | 4.64
66 | COCc1ncc(CN2CC(Oc3c(C)cccc3C)C2)cn1 | 5.12
67 | NC(=O)c1cc2c(nc1CCOc1ccc(F)cc1)CCC2 | 4.22
68 | Cc1cc(C)n(CC(=O)N2CCCCC2CCc2cccs2)c(=O)n1 (stereo not drawn) | 6.93
69 | CCCn1cnnc1-c1nc2c([nH]1)CC(c1ccc(Cl)cc1)CNC2=O (stereo not drawn) | -31.1

Row | SMILES | cytotoxicity at 10 µM [%]
70 | CCCc1nc(CNC(=O)Cc2cc(C)no2)cs1 | -11.5
71 | COCc1cc(N(C)Cc2c(C)nn(C)c2C)n2nccc2n1 | 2.45
72 | Fc1cc(Cl)cnc1N1CCCC(c2nccn2Cc2ccncc2)C1 (stereo not drawn) | -2
73 | Cc1ccc(-c2cc(C(=O)N3CCCC3c3cccnc3)[nH]n2)o1 (stereo not drawn) | -1.41
74 | Cc1ccc(OC2(C(=O)O)CCN(C(=O)CCc3ccco3)CC2)cc1 | -8.06
75 | Cc1ccc2nc(CNCCCN3CCCC3=O)cc(O)c2c1 | -1.14
76 | CC(=O)N1CCCn2nc(CNS(=O)(=O)c3cc(C)cs3)cc2C1 | -9.58
77 | Cc1cc(F)ccc1OC1(C(=O)O)CCN(Cc2cccnc2N)CC1 | -1.83
78 | COc1ccc(CCNC(C)c2ccc3[nH]c(=O)[nH]c3c2)cc1OC (stereo not drawn) | -16.8
79 | Cc1ccsc1CN(Cc1nc2c(cnn2C)c(=O)[nH]1)C(C)C | -7.27
80 | Cc1noc(C)c1CNC(=O)N(C)C1CCN(c2ccccc2)C1=O (stereo not drawn) | -8.63
81 | Cc1cc(CN2CCN(C(=O)NCc3ccco3)CC2)no1 | -14.8
82 | CC(C)Oc1ncccc1CNC(=O)N1CCCC1c1ccsc1 (stereo not drawn) | -8.25
83 | Cc1ccc(NC2CCN(C(=O)c3cccc4c3ccn4C)CC2)nn1 | -17.3
84 | O=C(c1cc2ccccc2[nH]1)N1CCC(Nc2cccnn2)CC1 | -16.9
85 | CCOc1ncccc1CNC(=O)Nc1ccccc1 | -4.87
86 | Cc1cnn(CCNCc2nnc(-c3ccccc3)o2)c1 | -10.4
87 | CC(=O)Nc1nc(CN2CCOC(Cn3cccn3)C2)cs1 (stereo not drawn) | -5.69
88 | CCN1CCN(C2CCN(Cc3nnc(C4CC4)o3)CC2)C1=O | 1.75
89 | Cc1c(Cl)c(CN2CCCC2Cn2cncn2)nc2ccccc12 (stereo not drawn) | -13.3
90 | CCc1nc(C2CCCN2Cc2nc(Cc3ccccc3)no2)no1 (stereo not drawn) | 3.12
91 | Cn1cc(CCNC(=O)CCc2ccc3c(c2)OCO3)cn1 | -7.15
92 | CN1CC(=O)N(c2cccnc2)CC12CCN(C(=O)C1CCCCC1)C2 (stereo not drawn) | 1.55

Row | SMILES | cytotoxicity at 10 µM [%]
93 | CC(=O)NCC(=O)N1Cc2nccn2CC(COc2cccnc2)C1 (stereo not drawn) | -2.6
94 | Cn1nc(C2CCCN(Cc3cccc(F)c3)C2)c2nccnc21 (stereo not drawn) | -3.96
95 | Cc1occc1C(=O)N1Cc2nccn2CC(CN2CCCC2)C1 (stereo not drawn) | -105
96 | O=C(N1CCCC1)N1CCN(Cc2cccnc2)c2ncccc2C1 | 3.33
97 | O=C(CO)N1CCC(F)(F)C2(CCN(c3ccccc3)C2)C1 (stereo not drawn) | 13.8
98 | O=C(c1ccncc1)N1CCOC2(COCCN(c3cccnc3)C2)C1 (stereo not drawn) | 6.25
99 | CO[C@@H]1CCN(c2ncc(F)cn2)[C@@H]2CN(Cc3cccnc3)C[C@@H]21 | 11.8
100 | c1csc(CN2CCc3ncnc(C4CCOC4)c3CC2)n1 (stereo not drawn) | 4.53
101 | O=C(O)[C@]12CCCN(C3CCOC3)C[C@H]1CN(c1ncccn1)C2 (stereo partly drawn) | -97.4
102 | Cn1cc(CN2CCC[C@]3(C[C@H](Oc4ncccc4F)CO3)C2)cn1 | 9.92
103 | COc1cc(N2C[C@@H]3COC[C@]3(C(=O)NC3CC(F)(F)C3)C2)ncn1 | 14.7
104 | Cc1cccc(CN2CCc3onc(Cn4cccc4)c3C2)n1 | 7.81
105 | COc1cccc(CNc2c(C)nn(C(C)C)c2C)c1 | -46.9
106 | c1ccc(OC[C@@H]2CCC[C@@]23CNCCO3)nc1 | 9.93
107 | CN(C)CC1CN(C(=O)Cc2ccccc2)Cc2nccn2C1 (stereo not drawn) | -115
108 | Cc1csc(CN2CCn3c(COc4cccnc4)cnc3C2C)n1 (stereo not drawn) | -98.4
109 | CN(Cc1ccco1)[C@@H]1CN(Cc2cccs2)C[C@@H]2CCCO[C@@H]21 | 3.65
110 | Cn1nc(COc2cccnc2)c2c1CCN(Cc1ccco1)C2 | -5.57
111 | CCc1ccc(CN2CCN(C)c3ncccc3C2)o1 | 3.78
112 | COCCN1CCN(S(=O)(=O)c2ccccc2)Cc2cccnc21 | 4.77
113 | Cc1[nH]c(C2(N)CCCCC2)nc(=O)c1C | -0.846

Reference: ChEMBL document CHEMBL4513216, “Probing the Open Global Health Chemical Diversity Library for Multistage-Active Starting Points for Next-Generation Antimalarials” (ACS Infect Dis, 2020)
